# Bioassay records: PubChem, several laboratories
# This is a sample that favours compounds with a hit; in the whole collection about 2.1% have one here.
# APOBEC3A inh – inhibitors of human APOBEC3A DNA deaminase; P31941; recombinant A3A, FAM/TAMRA ssDNA deamination fluorescence; inhibition, % at 20 µM; 330,000 tested, 0.41% active; AID 493011;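 active means at least 40% inhibition at 20 µM here, with at most 30% in a related deaminase screen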;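 further: plate controls were A3A with DMSO for no effect and wells lacking A3A enzyme for full effect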
# ARFGAP1 inhibitor – rat ARFGAP1 inhibition; Arfgap1-stimulated ARF1 GTP hydrolysis, GDP FP detection; inhibition, % at 16.5 µM; 360,000 tested, 0.26% active;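 active means inhibition above a per-plate limit, mean inhibition of low control wells plus 3 SD, cut at about 25% in these data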;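 further: 0% = DMSO wells with enzyme and 100% = wells lacking Arfgap1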
# Target sequence (Q62848 1-136 limits assumed): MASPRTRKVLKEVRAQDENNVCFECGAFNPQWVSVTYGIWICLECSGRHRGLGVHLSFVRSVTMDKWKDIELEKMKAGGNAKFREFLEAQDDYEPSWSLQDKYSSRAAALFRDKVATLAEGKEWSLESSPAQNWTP
#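 Material: truncated rat Arfgap1 GAP domain; Incubation: compound-enzyme preincubation 20 min, reaction 120 min, detection 60 min, 25 °C; Read-out: percent inhibition of Arfgap1-stimulated GTP hydrolysis; Technique: FP, GDP Alexa 633 tracer displaced from anti-GDP antibody, 620/688 nm; Controls: No-Arfgap1 wells (100%) versus DMSO full-reaction wells (0%); Replication: single well per compound.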
# ASAP1 inh – blocks human ASAP1-stimulated Arf1 GTP hydrolysis; 360,000 tested, 0.19% active; inhibition, % at 16.5 µM; GDP FP detection; Q9ULH1; in the data active means inhibition above about 25%;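 further: 0% = vehicle with enzyme and substrate and 100% = no enzyme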
# Target sequence (Q9ULH1 325-724 limits assumed): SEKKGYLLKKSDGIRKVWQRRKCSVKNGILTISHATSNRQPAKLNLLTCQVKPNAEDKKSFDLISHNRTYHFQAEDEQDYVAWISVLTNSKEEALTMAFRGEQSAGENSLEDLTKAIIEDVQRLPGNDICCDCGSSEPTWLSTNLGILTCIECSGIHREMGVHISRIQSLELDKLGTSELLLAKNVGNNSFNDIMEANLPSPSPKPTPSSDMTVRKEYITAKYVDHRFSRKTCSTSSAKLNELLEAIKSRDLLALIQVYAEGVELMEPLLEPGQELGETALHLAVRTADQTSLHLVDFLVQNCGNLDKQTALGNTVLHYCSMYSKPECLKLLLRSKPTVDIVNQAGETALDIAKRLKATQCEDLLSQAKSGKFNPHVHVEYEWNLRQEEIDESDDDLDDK
# APOBEC3G inh – APOBEC3G (human) deaminase inhibition; Q9HC16; recombinant A3G, ssDNA deamination FAM/TAMRA fluorescence; inhibition, % at 20 µM; 330,000 tested, 0.28% active; AID 493012;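 active means inhibition of at least 40% at 20 µM, with no more than 30% in the related APOBEC3A deaminase screen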;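 further: plate controls were DMSO wells with A3G for no effect and wells lacking A3G enzyme for full effect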
# SUMO Mot1 rescue – blocks SUMOylation pathway, rescuing yeast Mot1-301 growth; S. cerevisiae Mot1-301 growth rescue, ATP luminescence, 38.5C; percent above DMSO median, 100 means doubled; growth rescue, % at 18.8 µM; 320,000 tested, 1% active; AID 2716;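 active means every valid replicate shows activation above 250% relative to neutral control wells; inactive means the rest, any valid replicate at or below 250%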;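 further: OY570 slx delta 5 strain wells were the positive control but not used for scaling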
# C2C12 statin – suppressors of simvastatin-induced myotoxicity in C2C12 myotubes. ATP luminescence, 48 h; scaled: DMSO 0, geranylgeraniol control 100. rescue of ATP level, % at 7.49 µM. AID 602340. 330,000 tested, 0.78% active;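 active means mean ATP rescue above about 67%, or every replicate alone reaching that limit, limit read from the data, passing the limit was not always enough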;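 further: myotubes were challenged with 10 µM simvastatin during compound exposure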
# A3A conf – APOBEC3A (human) deaminase inhibition, confirmed | shares compounds with APOBEC3A inh | inhibition, % at 20 µM | 1,400 tested, 63% active | recombinant A3A, ssDNA deaminase UDG fluorescence assay;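 active means inhibition reaching a set limit, 80% of the first screen's cutoff, at 20 µM in any replicate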;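 further: plate controls were DMSO wells with A3A for no effect and wells lacking A3A enzyme for full effect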
# UDG A3A counter – UDG inhibition in APOBEC3A counter-screen; shares compounds with APOBEC3A inh; UDG counterscreen, FAM/TAMRA uracil oligo fluorescence; inhibition, % at 20 µM; 1,000 tested, under 10 active; AID 504714; call rule not given here
# * = called active by the depositor; / = no result given.
SMILES,APOBEC3A inh,ARFGAP1 inhibitor,ASAP1 inh,APOBEC3G inh,SUMO Mot1 rescue,C2C12 statin,A3A conf,UDG A3A counter
Cn1c(SCC(=O)N2CCOCC2)nnc1-c1cccc(NC(=O)c2ccccc2)c1,64*,-1,0,20,1,-1,66*,-2
COc1ccc(S(=O)(=O)N2CCCCN3[C@@H](CO)[C@H](c4ccc(C5=CCCC5)cc4)[C@@H]3C2)cc1,/,/,/,/,/,-22,/,/
O=C(CCc1c[nH]c2ccccc12)Nc1ccc(Nc2ccncc2)cc1,/,10,2,/,/,/,/,/
C[C@@H]1CN([C@@H](C)CO)C(=O)Cc2cc(NS(C)(=O)=O)ccc2O[C@H]1CN(C)C(=O)Nc1cccc2ccccc12,/,/,/,/,/,16,/,/
O=c1cc(CSc2nnc(-c3cccs3)n2Cc2ccccc2)nc2sc3ccccc3n12,47*,-11,2,22,0,/,24,/
C[C@@H]1CN([C@H](C)CO)S(=O)(=O)c2ccc(-c3cccnc3)cc2O[C@H]1CN(C)Cc1cncnc1,/,/,/,/,/,-8,/,/
CO[C@H]1CC[C@H]2CCN(C)C(=O)[C@H](C)[C@H](OC)CN(C)C(=O)c3cc(C#N)ccc3OC[C@@H]1O2,/,/,/,/,/,-6,/,/
CC(=O)Nc1ccc(NC(=O)C2CC(=O)N(Cc3ccco3)C2)cc1 (centres undefined),47*,-6,3,-1,/,-5,22,3
O=C(O)C/C(=C\c1cc(Cl)c2c(c1)OCO2)c1nc2ccccc2s1,45*,-3,-16,30,-22,46,38*,-2
COCCN=C1N[C@@H](c2ccc(Br)cc2)C(C(=O)OC)=C(C)N1Cc1ccccc1,54*,3,0,14,-15,-28,40*,-2
CCN1CCN(S(=O)(=O)c2ccc(Cl)c(C(=O)Nc3cc(Cl)ccc3N3CCOCC3)c2)CC1,54*,9,-7,28,-4,/,58*,0
O=C(CN1C(=O)S/C(=C/c2ccccn2)C1=O)N1CCOCC1,57*,-2,9,3,0,2,2,/
C=CCn1c(C(c2ccccc2)c2ccccc2)n[nH]c1=S,-2,-6,2,0,2,3,/,/
C=CCn1cc(/C=C/c2cc[n+](C)cc2)c2ccccc21,38,-4,9,-16,-22,-108,/,/
COC(=O)c1ccc2c(c1)C(C)(C)C(/C=C/c1ccc(OC)c(OC)c1OC)=[N+]2C,95*,7,-5,24,-11,-161,83*,2
Cc1cc(C)nc(SCC(=O)N/N=C/c2cccn2-c2cccc(C(F)(F)F)c2)n1,42*,13,10,10,0,2,17,/
Cc1onc(-c2ccccc2Cl)c1C(=O)Nc1ccc(Cl)cn1,60*,-9,4,16,-7,/,1,/
CC[n+]1cc(-c2ccccc2)nc(N2CCOCC2)n1,51*,-8,8,19,-11,13,67*,/
CCNc1ccc(Br)cc(C(=O)/C=C/c2ccc3c(c2)OCO3)c1=O,46*,-4,17,28,5,41,19*,-4
Cc1ccc(S(=O)(=O)N(C)C[C@@H]2Oc3c(cccc3N(C)C)C(=O)N([C@H](C)CO)C[C@@H]2C)cc1,/,/,/,/,/,-19,/,/
CC1CCC/C(=N/NC(=O)c2ccccc2-n2cccc2)C1 (centres undefined),53*,7,3,16,-8,/,13*,-3
CNC[C@@H]1Oc2ncc(-c3ccc(C)cc3)cc2C(=O)N([C@@H](C)CO)C[C@@H]1C,/,/,/,/,/,-2,/,/
CC(C)NC(=O)Nc1ccc2c(c1)CC(=O)N([C@H](C)CO)C[C@H](C)[C@H](CN(C)C(=O)Nc1ccccc1)O2,/,/,/,/,/,-4,/,/
O=C(OCc1nc2ccsc2c(=O)[nH]1)c1ccccc1,56*,-5,-16,-11,-11,-5,-2,-2
C[C@@H]1CN([C@H](C)CO)C(=O)Cc2cc(NS(C)(=O)=O)ccc2O[C@@H]1CN(C)S(=O)(=O)c1cn(C)cn1,/,/,/,/,/,-29,/,/
SMILES,APOBEC3A inh,ARFGAP1 inhibitor,ASAP1 inh,APOBEC3G inh,SUMO Mot1 rescue,C2C12 statin,A3A conf,UDG A3A counter
COCCN1C(=NCCCOC(C)C)N[C@@H](c2ccccc2)C(C(=O)OC)=C1C,62*,-4,2,29,11,-4,67*,3
O=C(Cc1cccs1)NCc1ccco1,0,7,10,-5,/,23,/,/
O=C(O)c1ccc2c3c(cccc13)C(=O)N(c1ccccc1)C2=O,63*,-13,-5,26,-13,2,55*,-3
COc1ccc(NC(=O)N[C@@H]2CC[C@@H](CCNS(=O)(=O)c3ccccc3F)O[C@H]2CO)cc1,/,/,/,/,/,-2,/,/
Cc1ccc(S(=O)(=O)Nc2ccc3c(c2)C(=O)N([C@@H](C)CO)C[C@@H](C)[C@H](CN(C)C(=O)c2ccncc2)OCCCC[C@@H](C)O3)cc1,/,/,/,/,/,36,/,/
COc1cc(/C=C/c2nc(N)nc(-c3ccccc3O)n2)cc(OC)c1OC,1,14,24,-3,29,-9,/,/
CO[C@@H]1CN(C)C(=O)c2cc(NC(=O)NC(C)C)ccc2OC[C@H](C)NC[C@@H]1C,/,/,/,/,/,6,/,/
CC(=O)OC(C[N+]1(C)CCCCCC1)c1ccccc1 (centres undefined),79*,2,0,14,0,8,69*,-2
Cc1cc2c(cc1C)[n+](C)cn2CC(O)COCc1ccccc1 (centres undefined),41*,-1,-5,8,-12,-32,25,/
COc1cc(C(CC(=O)N2CCCC2)c2c(OC)cc(OC)c3c(-c4ccccc4)cc(=O)oc23)cc(OC)c1OC (centres undefined),43*,0,-3,7,-14,-9,30,/
CCCC#Cc1cnc2c(c1)C(=O)N([C@@H](C)CO)C[C@H](C)[C@@H](CN(C)C(=O)Cc1cccnc1)O2,/,/,/,/,/,-2,/,/
CCOC(=O)c1c(/N=C/c2ccccc2O)sc2c1CCC2,98*,0,1,-4,-3,4,-3,-2
CCN(CC)C(=O)c1ccc(/C=C/c2c[nH]c3ccccc23)[n+](C)c1,42*,8,-2,13,10,-73,68*,4
